Assay results taken from ChEMBL document CHEMBL4190389, “Synthesis and activity of di- or trisubstituted N-(phenoxyalkyl)- or N-{2-[2-(phenoxy)ethoxy]ethyl}piperazine derivatives on the central nervous system” (Bioorg Med Chem Lett, 2018).
The source made the active and inactive calls. No cut-off for these calls is given here.

Experiments:
[1] = target: T1, 5-hydroxytryptamine receptor 1A (Homo sapiens, UniProt P08908); experiment: Displacement of [3H]8-OH-DPAT from recombinant human 5-HT1A receptor expressed in HEK293 cell membranes after 60 mins by liquid scintillation counting method
T1 sequence (P08908 whole entry): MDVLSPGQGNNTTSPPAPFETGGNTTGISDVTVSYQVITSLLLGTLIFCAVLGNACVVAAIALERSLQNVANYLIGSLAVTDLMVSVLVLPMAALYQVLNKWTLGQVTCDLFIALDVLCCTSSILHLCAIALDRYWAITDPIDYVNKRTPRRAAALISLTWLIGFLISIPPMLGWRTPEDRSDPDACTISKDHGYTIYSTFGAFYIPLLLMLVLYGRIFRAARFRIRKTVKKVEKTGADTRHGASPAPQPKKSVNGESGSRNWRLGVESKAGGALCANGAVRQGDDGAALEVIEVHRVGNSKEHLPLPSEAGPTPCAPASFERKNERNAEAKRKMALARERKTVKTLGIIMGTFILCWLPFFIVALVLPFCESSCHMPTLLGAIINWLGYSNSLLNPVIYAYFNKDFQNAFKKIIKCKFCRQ

[2] = target: T2, 5-hydroxytryptamine receptor 2A (Homo sapiens, UniProt P28223); experiment: biochemical; assay type: cell-based, HEK293
T2 sequence (P28223 whole entry): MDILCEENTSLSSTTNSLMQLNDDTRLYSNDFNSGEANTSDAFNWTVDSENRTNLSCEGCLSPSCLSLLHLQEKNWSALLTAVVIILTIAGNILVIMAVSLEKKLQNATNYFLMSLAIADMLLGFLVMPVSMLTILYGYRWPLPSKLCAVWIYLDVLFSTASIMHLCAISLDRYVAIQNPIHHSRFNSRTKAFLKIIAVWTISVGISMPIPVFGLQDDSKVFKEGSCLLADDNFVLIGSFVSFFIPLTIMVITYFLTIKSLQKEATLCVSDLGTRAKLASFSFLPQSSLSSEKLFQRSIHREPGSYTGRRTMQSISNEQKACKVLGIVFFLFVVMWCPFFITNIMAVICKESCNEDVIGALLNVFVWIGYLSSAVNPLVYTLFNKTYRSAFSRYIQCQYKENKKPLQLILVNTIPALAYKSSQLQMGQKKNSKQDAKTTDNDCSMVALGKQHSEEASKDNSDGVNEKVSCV

[3] = target: 5-hydroxytryptamine receptor 6 (Homo sapiens, UniProt P50406); experiment: Displacement of [3H]LSD from recombinant human 5-HT6 receptor expressed in CHO cells cell membranes after 60 mins by liquid scintillation counting method
5-hydroxytryptamine receptor 6, sequence (P50406 whole entry): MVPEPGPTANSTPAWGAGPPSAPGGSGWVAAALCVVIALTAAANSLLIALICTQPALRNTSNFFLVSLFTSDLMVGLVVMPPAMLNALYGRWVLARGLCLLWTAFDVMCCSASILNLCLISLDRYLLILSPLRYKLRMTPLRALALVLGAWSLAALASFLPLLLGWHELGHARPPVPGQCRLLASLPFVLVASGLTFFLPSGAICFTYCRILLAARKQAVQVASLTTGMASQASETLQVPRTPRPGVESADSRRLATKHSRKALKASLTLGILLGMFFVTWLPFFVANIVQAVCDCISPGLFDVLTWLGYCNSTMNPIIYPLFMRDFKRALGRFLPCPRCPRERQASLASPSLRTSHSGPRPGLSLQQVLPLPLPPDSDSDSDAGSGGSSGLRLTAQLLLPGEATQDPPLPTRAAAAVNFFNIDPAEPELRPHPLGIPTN

[4] = target: T3, 5-hydroxytryptamine receptor 7 (Homo sapiens, UniProt P34969); experiment: biochemical; assay type: cell-based, CHO
T3 sequence (P34969 whole entry): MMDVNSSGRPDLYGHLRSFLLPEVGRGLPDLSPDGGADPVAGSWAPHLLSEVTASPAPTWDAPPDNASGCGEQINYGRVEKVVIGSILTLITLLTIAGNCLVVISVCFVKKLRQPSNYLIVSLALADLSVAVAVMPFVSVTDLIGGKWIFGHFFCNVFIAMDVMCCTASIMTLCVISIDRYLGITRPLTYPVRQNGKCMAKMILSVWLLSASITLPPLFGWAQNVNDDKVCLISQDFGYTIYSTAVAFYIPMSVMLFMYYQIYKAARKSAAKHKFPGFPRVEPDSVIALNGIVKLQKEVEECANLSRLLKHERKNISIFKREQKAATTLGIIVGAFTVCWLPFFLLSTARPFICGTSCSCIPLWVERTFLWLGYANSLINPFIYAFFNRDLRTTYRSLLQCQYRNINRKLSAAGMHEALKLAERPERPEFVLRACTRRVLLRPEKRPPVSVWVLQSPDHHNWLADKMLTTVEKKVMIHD

D(2) dopamine receptor [5] = target: T4, D(2) dopamine receptor (Homo sapiens, UniProt P14416); experiment: Displacement of [3H]methylspiperonee from recombinant human D2 receptor expressed in HEK293 cells cell membranes after 60 mins by liquid scintillation counting method
T4 sequence (P14416 whole entry): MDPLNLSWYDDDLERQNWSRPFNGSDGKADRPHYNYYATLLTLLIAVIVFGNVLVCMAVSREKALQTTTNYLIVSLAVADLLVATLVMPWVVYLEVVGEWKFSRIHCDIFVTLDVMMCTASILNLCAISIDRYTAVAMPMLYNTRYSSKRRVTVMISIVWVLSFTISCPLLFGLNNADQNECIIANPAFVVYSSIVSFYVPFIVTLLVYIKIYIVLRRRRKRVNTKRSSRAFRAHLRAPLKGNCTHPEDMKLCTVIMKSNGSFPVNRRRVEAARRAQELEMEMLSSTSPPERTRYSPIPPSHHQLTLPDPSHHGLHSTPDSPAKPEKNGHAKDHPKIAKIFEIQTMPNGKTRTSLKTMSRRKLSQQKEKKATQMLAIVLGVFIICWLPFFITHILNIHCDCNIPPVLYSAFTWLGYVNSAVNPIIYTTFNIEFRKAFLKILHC

[6] = target: T5, Alpha-1A adrenergic receptor (Homo sapiens, UniProt P35348); experiment: Displacement of [3H]prazosin from recombinant human alpha1 adrenoceptor expressed in CHO cell membranes after 30 mins by liquid scintillation counting method
T5 sequence (P35348 whole entry): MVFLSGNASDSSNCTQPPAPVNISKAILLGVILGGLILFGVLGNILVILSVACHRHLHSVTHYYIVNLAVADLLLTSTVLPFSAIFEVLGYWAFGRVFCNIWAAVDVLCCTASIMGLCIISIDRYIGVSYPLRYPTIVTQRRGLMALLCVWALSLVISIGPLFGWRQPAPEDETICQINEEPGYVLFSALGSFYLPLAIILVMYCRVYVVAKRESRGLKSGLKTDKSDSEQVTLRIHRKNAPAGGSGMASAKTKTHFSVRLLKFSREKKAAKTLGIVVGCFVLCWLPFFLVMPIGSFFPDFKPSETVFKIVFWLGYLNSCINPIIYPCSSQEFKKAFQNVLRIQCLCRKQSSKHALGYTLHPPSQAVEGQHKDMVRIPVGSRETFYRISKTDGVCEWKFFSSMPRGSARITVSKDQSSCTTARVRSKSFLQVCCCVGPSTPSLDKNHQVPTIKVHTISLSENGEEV

[7] = target: T6, 5-hydroxytryptamine receptor 1A (Homo sapiens) (UniProt P08908); experiment: Agonist activity at human 5-HT1A receptor expressed in CHO-K1 cells co-expressing Galpha16 assessed as increase in calcium mobilization measured for 30 secs by aequorin-derived luminescence assay relative to serotonin; assay type: functional, cell-based
T6 sequence (whole entry): T1 sequence (P08908 whole entry)

[8] = target: T6, 5-hydroxytryptamine receptor 1A (Homo sapiens); experiment: Antagonist activity at human 5-HT1A receptor expressed in CHO-K1 cells co-expressing Galpha16 assessed as decrease in serotonin-induced calcium mobilization preincubated for 25 mins followed by serotonin challenge measured for 30 secs by aequorin-derived luminescence assay relative to control; assay type: functional, cell-based
[9] = target: T6, 5-hydroxytryptamine receptor 1A (Homo sapiens); experiment: (§1) Antagonist activity at human 5-HT1A receptor expressed in CHO-K1 cells co-expressing Galpha16 assessed as decrease in serotonin calcium mobilization preincubated for 25 mins followed by serotonin challenge measured for 30 secs by aequorin-derived luminescence assay; assay type: functional, cell-based
[10] = target: T1, 5-hydroxytryptamine receptor 1A; experiment: as §1; assay type: functional, cell-based
[11] = target: T2, 5-hydroxytryptamine receptor 2A; experiment: Antagonist activity at human 5-HT2A receptor expressed in CHO-K1 cells co-expressing Galpha16 assessed as decrease in serotonin calcium mobilization preincubated for 30 mins followed by serotonin challenge measured for 30 secs by aequorin-derived luminescence assay; assay type: functional, cell-based
[12] = target: T3, 5-hydroxytryptamine receptor 7; experiment: Agonist activity at human 5-HT7 receptor expressed in CHO-K1 cells assessed as increase in serotonin-induced cAMP level after 1 hr by TR-FRET assay relative to serotonin; assay type: functional, cell-based
[13] = target: T3, 5-hydroxytryptamine receptor 7; experiment: Antagonist activity at human 5-HT7 receptor expressed in CHO-K1 cells assessed as decrease in serotonin-induced cAMP level after 1 hr by TR-FRET assay relative to control; assay type: functional, cell-based
[14] = target: T3, 5-hydroxytryptamine receptor 7; experiment: Antagonist activity at human 5-HT7 receptor expressed in CHO-K1 cells assessed as decrease in serotonin-induced cAMP level after 1 hr by TR-FRET assay; assay type: functional, cell-based
D(2) dopamine receptor [15] = target: T4, D(2) dopamine receptor; experiment: Agonist activity at human D2 receptor expressed in CHO-K1 cells co-expressing Galphaqi5 assessed as increase apomorphine-induced calcium mobilization measured for 30 secs by aequorin-derived luminescence assay relative to apomorphine; assay type: functional, cell-based
D(2) dopamine receptor [16] = target: T4, D(2) dopamine receptor; experiment: Antagonist activity at human D2 receptor expressed in CHO-K1 cells co-expressing Galphaqi5 assessed as decrease in apomorphine-induced calcium mobilization preincubated for 30 mins followed by apomorphine challenge measured for 30 secs by aequorin-derived luminescence assay; assay type: functional, cell-based
Mus musculus [17] = experiment: Antidepressant-like activity in Albino Swiss CD-1 mouse assessed as immobility time at 5 mg/kg, ip administered 30 mins prior to test measured for last 4 mins of 6 mins observation by forced swim test (reference value: 153.9 to 201.9 secs); assay type: functional
Mus musculus [18] = experiment: Antidepressant-like activity in Albino Swiss CD-1 mouse assessed as immobility time at 10 mg/kg, ip administered 30 mins prior to test measured for last 4 mins of 6 mins observation by forced swim test (reference value: 153.9 to 201.9 secs); assay type: functional
Mus musculus [19] = experiment: Antidepressant-like activity in Albino Swiss CD-1 mouse assessed as immobility time at 20 mg/kg, ip administered 30 mins prior to test measured for last 4 mins of 6 mins observation by forced swim test (reference value: 153.9 to 201.9 secs); assay type: functional
Mus musculus [20] = experiment: Anxiolytic-like activity in Albino Swiss CD-1 mouse assessed as increase in number of punished crossings at 2.5 mg/kg, ip administered for 30 mins prior to test measured for 1 min by four-plate test; assay type: functional, organism-based
In short: (§2)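 Four-plate test in mice, i.p., 30 min before test; vehicle 0.9% NaCl; doses 1.25–10 mg/kg; number of punished crossings counted; mean ± SEM, n = 8–10 mice per group; ANOVA F statistics.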

Mus musculus [21] = experiment: Anxiolytic-like activity in Albino Swiss CD-1 mouse assessed as increase in number of punished crossings at 5 mg/kg, ip administered for 30 mins prior to test measured for 1 min by four-plate test; assay type: functional, organism-based; in short: as §2
Mus musculus [22] = experiment: Toxicity in Albino Swiss CD-1 mouse assessed as death at 20 to 40 mg/kg, ip; assay type: organism-based; conditions: in vivo
In short: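 Deaths counted in mice during maximal electroshock (MES) seizure testing after i.p. dosing, 6 mice per dose (3 or 1 at some top doses); recorded as number dead/number tested alongside protection and rotarod motor impairment (10 rpm); untreated control group included.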

Mus musculus [23] = experiment: Anticonvulsant activity in ip dosed Albino Swiss CD-1 mouse assessed as dose required to protect against 50 Hz current-induced seizure; assay type: functional; conditions: Swiss CD-1, ip
[24] = Neurotoxicity in ip dosed Albino Swiss CD-1 mouse assessed as minimum dose required to induce motor impairment treated 30 mins prior to test by rotarod test; assay type: toxicity, organism-based; conditions: in vivo
[25] = Protection index, ratio of TD50 for motor impairment in ip dosed Swiss albino CD-1 mouse to ED50 for protection against 50 Hz current-induced seizures in ip dosed Swiss albino CD-1 mouse; assay type: toxicity, organism-based, Swiss CD-1; conditions: in vivo, read-out: Ratio TD50/ED50
Mus musculus [26] = experiment: Toxicity in Albino Swiss CD-1 mouse assessed as effect on locomotory activity at 1.25 to 5 mg/kg, ip administered for 30 mins prior to test measured for 1 min; assay type: organism-based; conditions: in vivo
[27] = target: T2, 5-hydroxytryptamine receptor 2A; experiment: Agonist activity at human 5-HT2A receptor expressed in CHO-K1 cells co-expressing Galpha16 assessed as increase in calcium mobilization measured for 30 secs by aequorin-derived luminescence assay; assay type: functional, cell-based

Question: With `COc1ccccc1N1CCN(CCOCCOc2c(C)cc(C)cc2C)CC1.Cl.Cl` as the molecule, how does the Ki [1] read?
Answer: The Ki was 0.005 µM.

Question: What about the Ki [2] of the same molecule?
Answer: The Ki was 0.245 µM.

Question: What about the Ki [3] of the same molecule?
Answer: The Ki was 2.43 µM.

Question: What about the Ki [4] of the same molecule?
Answer: The Ki was 0.07 µM.

Question: What about the Ki (D(2) dopamine receptor [5]) of the same molecule?
Answer: Its Ki is 0.189 µM.

Question: What about the Ki [6] of the same molecule?
Answer: The Ki was 0.015 µM.

Question: And the Emax [7]?
Answer: Its Emax is 3%.

Question: What about the Emax [8] of the same molecule?
Answer: The Emax was 20%.

Question: What about the Kb [9] of the same molecule?
Answer: The Kb was 0.0139 µM.

Question: What about the IC50 [10] of the same molecule?
Answer: The IC50 was 0.0568 µM.

Question: And the IC50 [11]?
Answer: Its IC50 is 18.2 µM.

Question: What about the Emax [12] of the same molecule?
Answer: The Emax was 11%.

Question: And the Emax [13]?
Answer: Its Emax is 3%.

Question: And the IC50 [14]?
Answer: Its IC50 is 1.84 µM.

Question: What about the Kb [14] of the same molecule?
Answer: The Kb was 0.783 µM.

Question: What about the Emax (D(2) dopamine receptor [15]) of the same molecule?
Answer: Its Emax is 1%.

Question: And the IC50 (D(2) dopamine receptor [16])?
Answer: Its IC50 is 0.082 µM.

Question: What about the Kb (D(2) dopamine receptor [16]) of the same molecule?
Answer: Its Kb is 0.0244 µM.

Question: What about the Time (Mus musculus [17]) of the same molecule?
Answer: The Time was 138.5 s.

Question: What about the Time (Mus musculus [18]) of the same molecule?
Answer: The Time was 131.3 s.

Question: And the Time (Mus musculus [19])?
Answer: Its Time is 150.6 s.

Question: And the Activity (Mus musculus [20])?
Answer: Its Activity is “Active”.

Question: And the Activity (Mus musculus [21])?
Answer: Its Activity is “Active”.

Question: And the Activity (Mus musculus [22])?
Answer: The Activity was “Non-Toxic”.

Question: And the ED50 (Mus musculus [23])?
Answer: Its ED50 is 26.3 mg/kg.

Question: What about the TD50 at 0.5 h [24] of the same molecule?
Answer: Its TD50 at 0.5 h is 31.5 mg/kg.

Question: What about the selectivity ratio [25] of the same molecule?
Answer: Its selectivity ratio is 1.19.

Question: And the Activity (Mus musculus [26])?
Answer: Its Activity is “Non-Toxic”.

Question: Which EC50 [27] does the source give for `CC(N)Cc1c[nH]c2ccc(O)cc12` (centres undefined) here?
Answer: Its EC50 is 0.002 µM.
